STK33 kinase inh – human STK33 kinase inhibition; Q9BYT3; purified STK33, MBP phosphorylation, ADP-Glo luminescence; inhibition, % at 10 µM; 0.073% of 320,000 active;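 active = inhibition at or above 25%, using the most active replicate where run in duplicate; inactive = inhibition below 25%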
GSK3B inh – human GSK3beta kinase inhibition; P49841; GST-GSK3beta kinase, ADP-Glo luminescence, 60 min; hits give low values; activity score (negative = inhibition), % at 10 µM; 0.038% of 300,000 active; AID 2097;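 active = more than half of replicate wells score below -50%, meaning over 50% inhibition versus plate controls; inconclusive = some replicates but at most half score below -50%; inactive = no replicate scores below -50%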
Target sequence (P49841 whole entry, looked up): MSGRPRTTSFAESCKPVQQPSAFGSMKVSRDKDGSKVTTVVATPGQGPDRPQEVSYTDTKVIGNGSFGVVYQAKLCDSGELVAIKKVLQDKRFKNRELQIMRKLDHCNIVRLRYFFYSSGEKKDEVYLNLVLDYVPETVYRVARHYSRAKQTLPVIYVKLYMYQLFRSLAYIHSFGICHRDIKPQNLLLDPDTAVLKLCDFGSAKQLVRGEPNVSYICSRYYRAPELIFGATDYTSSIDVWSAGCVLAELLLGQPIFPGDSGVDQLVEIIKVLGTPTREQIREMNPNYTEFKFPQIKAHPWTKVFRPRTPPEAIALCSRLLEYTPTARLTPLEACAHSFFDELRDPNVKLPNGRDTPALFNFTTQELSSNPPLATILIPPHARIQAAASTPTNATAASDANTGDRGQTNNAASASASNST
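Test system: GST-tagged human GSK3beta kinase, cell-free; evaluation: activity score scaled between in-plate DMSO and GW8510 controls; measured by: ADP-Glo luminescence; incubation: 60 min reaction, RT; benchmarks: DMSO and 20 µM GW8510; reagent: peptide substrate plus 25 µM ATP (final); medium: Tris/MgCl2 kinase buffer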
Rce1 inhib – inhibitors of yeast Ras-converting enzyme | calls only | Q03530 | 0.27% of 290,000 active | yeast membranes, quenched prenylated peptide cleavage fluorescence | AID 2563;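 active = fall in fluorescence gain of 50% or more versus controls, with final raw signal at or below 3038400; inconclusive = same 50% fall but final raw signal above 3038400; inactive = fall in fluorescence gain under 50%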
Target sequence (Q03530 whole entry, looked up): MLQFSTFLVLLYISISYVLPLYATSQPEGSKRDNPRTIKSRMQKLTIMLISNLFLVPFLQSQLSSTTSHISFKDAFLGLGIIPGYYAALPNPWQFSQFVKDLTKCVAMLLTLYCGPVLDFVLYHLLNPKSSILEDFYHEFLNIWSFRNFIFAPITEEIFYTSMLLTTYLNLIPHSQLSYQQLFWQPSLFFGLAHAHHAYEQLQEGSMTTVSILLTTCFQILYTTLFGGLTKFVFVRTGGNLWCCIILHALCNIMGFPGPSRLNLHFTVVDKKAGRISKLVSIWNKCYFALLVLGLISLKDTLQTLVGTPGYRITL
HSV augment – increases HSV replication in cells. HSV replication augmentation in cells, fold increase. maximum fold increase. 0.005% of 220,000 active. AID 1956; in the data active = maximum fold increase above about 1.5; inconclusive = no clear call, values can overlap the other calls; tested in PC3 cells
Lipid droplet – hepatic lipid droplet formation modulation; 0.4% of 240,000 active; AML12 mouse hepatocytes, oleate lipid droplets, BODIPY imaging; inhibition, % at 6.5 µM;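 active = lipid droplet intensity inhibited by at least 50%, with more than 500 cells counted; inconclusive = wells with under 300 cells, treated as cytotoxic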
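System: AML12 hepatocytes (mouse). Probe or stimulus: oleic acid at 100 µM to induce lipid droplet formation. Times: overnight treatment with compound plus oleate. Detection: Image-based BODIPY and DAPI two-channel analysis. Evaluation: percent inhibition of filter-corrected integrated lipid droplet intensity per well.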
GSK3 alpha inh – human GSK-3 alpha kinase inhibition; 0.1% of 320,000 active; P49840; ADP-Glo luminescence, 60 min; inhibition, % at 10 µM; AID 2650;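 active = more than half of replicates show inhibition above 20%; inconclusive = some but at most half of replicates above 20% inhibition; inactive = no replicate shows inhibition above 20%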;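 note: GST-tagged GSK-3 alpha with peptide substrate and 25 µM ATP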
Hep lipid conf – confirmation of inhibitors of hepatic lipid droplet formation | shares compounds with Lipid droplet | AML12 mouse hepatocytes, BODIPY lipid droplet imaging; droplets induced with 100 µM oleic acid | inhibition, % at 5.2 µM | 65% of 870 active;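 active = inhibition of lipid droplet metric at least 50%, with more than 300 cells in each of four replicates; inconclusive = wells under 300 cells, flagged as toxic or low count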
AML12 tox img – toxic to AML12 mouse hepatocytes in counter-screen | AID 463200 | DAPI nuclear morphology cytotoxicity imaging; hits give high values; cells fed 100 µM oleate overnight | shares compounds with Lipid droplet | z-score at 5 µM | 3% of 870 active; in the data active = z-score above about 6.3;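 note: compound exposure lasted overnight at 37 °C before fixation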
AML12 tox conf – AML12 hepatocyte cytotoxicity, confirmed | shares compounds with Lipid droplet | AML12 mouse hepatocyte viability, ATP luminescence; cells loaded with 100 µM oleic acid | cytotoxicity, % at 50 µM | 530 tested, under 10 active | AID 463219;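 active = cytotoxicity above 50% in each of four replicates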;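 note: compound exposure lasted overnight at 37 °C before the ATP read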
Of the large screens only hits and unclear results are named; the others gave an inactive call (follow-up assays come after a bar, where shown); ! = a repeat was not active. The list is not random: actives were taken first. Their share in the collection is about 0.7%.

Cc1ccc(NC(=O)CN(C)S(=O)(=O)c2cccs2)cc1C	none
Cc1ccc2cc(/C=N/NC(=O)[C@H]3C[C@@H]3c3ccccc3)c(Cl)nc2c1	Lipid droplet 75 | Hep lipid conf inactive | AML12 tox img inactive | AML12 tox conf inactive
CN(CC(=O)Nc1ccc(F)c(F)c1F)C(=O)/C=C/c1ccc(Cl)cc1	none
CCN(c1ccccc1)S(=O)(=O)c1ccc(N2CCN(c3ccc(O)cc3)CC2)nc1	none (no result: GSK3B inh, Rce1 inhib, HSV augment, Lipid droplet)
O=C(Nc1cccc(OCC(=O)N2CCOCC2)c1)c1ccc(C(F)(F)F)cc1	none (no result: HSV augment)
CN1CCN(C2CCN(c3cccc(Cl)c3)CC2)CC1CCO (stereo unspecified)	none (no result: HSV augment)
C/C(=C\c1ccccc1F)C(=O)c1c(C)cc(C)[nH]c1=O	none (no result: HSV augment)
COc1ccccc1/C=N\Nc1ccccc1[N+](=O)[O-]	Lipid droplet 165 | Hep lipid conf 63 | AML12 tox img inactive
CC1CCN(C2=C(NS(=O)(=O)c3ccc(Br)cc3)C(=O)c3ccccc3C2=O)CC1	Lipid droplet 60 (no result: HSV augment) | Hep lipid conf 114 | AML12 tox img inactive | AML12 tox conf inactive
CCCOc1ccc(/C=N/Nc2ccccc2[N+](=O)[O-])c(O)c1	Lipid droplet 56 | Hep lipid conf inactive | AML12 tox img inactive
CC(C)n1c(O)c(N=NC(=O)C2COc3ccccc3O2)c2ccccc21 (stereo unspecified)	Lipid droplet 52 (no result: Rce1 inhib) | Hep lipid conf inactive | AML12 tox img inactive
Cc1ccc(Sc2ccc(CN3CCCCC3)cc2[N+](=O)[O-])cc1	none
COc1cc2ncnc(NCc3cccs3)c2cc1OC	Lipid droplet 52 (no result: STK33 kinase inh) | Hep lipid conf 62 | AML12 tox img 15
COc1ccc(N=C2C(=Nc3ccc(OC)cc3)N(c3ccc(N(C)C)cc3)C(=S)N2c2ccc(OC)cc2)cc1	Lipid droplet 65 | Hep lipid conf inactive | AML12 tox img inactive
Cc1cccc(NC(=O)CSc2nnc(C)c(=O)n2N)c1	Lipid droplet 56 | Hep lipid conf inactive | AML12 tox img inactive | AML12 tox conf inactive
CCCOC(=O)c1ccc(NC(=O)c2ccc(Br)o2)cc1	Lipid droplet 74 | Hep lipid conf 82 | AML12 tox img inactive | AML12 tox conf inactive
COc1cc(C(=O)Nc2sc3c(c2C(=O)NCc2ccco2)CCCC3)cc(OC)c1OC	none
COc1ccccc1N1CCN(C(=O)COc2ccc(S(=O)(=O)NC(C)(C)C)cc2)CC1	Lipid droplet 64 | Hep lipid conf 85 | AML12 tox img inactive
CCCOc1ccccc1NC(=O)CC1Nc2ccccc2NC1=O (stereo unspecified)	none
COc1ccccc1NS(=O)(=O)c1cc(C(=O)N2CC(C)CC(C)C2)ccc1C (stereo unspecified)	none
CCCSC1=C(C#N)C(c2cccs2)C(C(=O)Nc2ccccc2)=C(C)N1 (stereo unspecified)	Lipid droplet 54.1 | Hep lipid conf 92.5 | AML12 tox img inactive | AML12 tox conf inactive
COc1ccc(CN2CCN(c3ncnc4scc(-c5ccc(F)cc5)c34)CC2)cc1	none (no result: HSV augment)
COc1c([N+](=O)[O-])cc(C(=O)NNC(=O)c2ccc(C)cc2)cc1[N+](=O)[O-]	Lipid droplet 56 (no result: HSV augment) | Hep lipid conf inactive | AML12 tox img inactive
C=CCn1c(N)cc(=O)nc1SC(C)C(=O)Nc1ccc(C(=O)OCC)cc1 (stereo unspecified)	none (no result: HSV augment)
Cc1ccc(NC(=O)Cn2cc(C(=O)C3CC3)c3ccccc32)c(C)c1	none (no result: HSV augment)
CNC(=S)N(Cc1cc2cc(OC)c(OC)cc2[nH]c1=O)C1CCCC1	none
O=C1C(NS(=O)(=O)c2ccccc2)=C(N2CCN(c3ccc(F)cc3)CC2)C(=O)c2ccccc21	Lipid droplet 79 | Hep lipid conf 81 | AML12 tox img inactive | AML12 tox conf inactive
COc1ccc(NC(=S)NC(=O)c2ccccc2Cl)cc1	Lipid droplet 57 | Hep lipid conf inactive | AML12 tox img inactive
CC(C)Oc1ccccc1/C=N/Nc1ccccc1[N+](=O)[O-]	Lipid droplet 95 | Hep lipid conf 115 | AML12 tox img inactive
CCOc1ccc(N(CC(=O)NCc2ccc(F)cc2)C(=O)c2ccco2)cc1	none (no result: HSV augment)
Cc1noc(C)c1C(=O)Nc1ccc(F)cc1F	Lipid droplet 55 (no result: STK33 kinase inh, GSK3 alpha inh) | Hep lipid conf inactive | AML12 tox img inactive
COc1ccc(S(=O)(=O)N2CCN(C(=O)c3ccco3)CC2)c(C)c1C	none (no result: HSV augment)
COc1ccc(C(=O)O/N=C(/c2ccccc2)c2ccncc2)cc1	none
Cc1cccc(C(C(=O)NC2CCCC2)N(C(=O)c2csnn2)C2CC2)c1 (stereo unspecified)	none (no result: HSV augment)
Cc1cc(CNC(=O)COC(=O)Cn2[nH]c(=O)c3ccccc3c2=O)cc(C)c1O	none (no result: HSV augment, Lipid droplet)
COC(=O)c1nccc2c1[nH]c1ccccc12	none (no result: HSV augment, Lipid droplet)
COc1cccc(CN(C)C(=O)c2csc3c2CCCC3)c1OC	none
CC(OC(=O)Cc1c(F)cccc1Cl)C(=O)NC1(C#N)CCCCC1 (stereo unspecified)	none (no result: HSV augment, Lipid droplet)
O=C(CN1C(=O)NC2(CCOc3ccccc32)C1=O)c1ccc(Br)cc1 (stereo unspecified)	Lipid droplet 65.8 (no result: Rce1 inhib, HSV augment) | Hep lipid conf 101.6 | AML12 tox img inactive | AML12 tox conf inactive
Cc1cc[n+]2n1CC(O)C2 (stereo unspecified)	none
COC(C[C@@H](O)C[C@@H](O)COCc1ccccc1)OC	Lipid droplet 113.0 (no result: STK33 kinase inh, GSK3 alpha inh) | Hep lipid conf inactive | AML12 tox img inactive
CCOc1ccccc1OCCC(=O)NNC(=O)Cn1nc(C)cc1C	none (no result: HSV augment, Lipid droplet)
Cc1ccc(/C=C/C(=O)NCC2COc3ccccc3O2)o1 (stereo unspecified)	Lipid droplet 53 | Hep lipid conf inactive | AML12 tox img inactive
CCOc1ccc(C(=O)NCCNC(=O)c2ccc(OCC)cc2)cc1	Lipid droplet 86 (no result: GSK3B inh, Rce1 inhib, HSV augment) | Hep lipid conf 96 | AML12 tox img inactive | AML12 tox conf inactive
COc1ccc(COCC(O)CN2CCN(S(=O)(=O)c3ccc(C(C)C)cc3)CC2)cc1 (stereo unspecified)	none (no result: GSK3B inh, Rce1 inhib, HSV augment, Lipid droplet)
CCOc1ccc2nc(NC(=O)CSc3nc4ccccc4c(=O)n3Cc3ccco3)sc2c1	Lipid droplet 57 | Hep lipid conf 106 | AML12 tox img inactive | AML12 tox conf inactive
c1ccc2c(c1)CCCC2C1=NCCN1 (stereo unspecified)	Lipid droplet 53 | Hep lipid conf inactive | AML12 tox img inactive
CC(=O)c1ccc(N2CCCC2)c(F)c1	Lipid droplet 52.8 | Hep lipid conf inactive | AML12 tox img inactive
